ChEMBL document CHEMBL1148334, “Design and synthesis of novel biologically active thrombin receptor non-peptide mimetics based on the pharmacophoric cluster Phe/Arg/NH2 of the Ser42-Phe-Leu-Leu-Arg46 motif sequence: platelet aggregation and relaxant activities” (J Med Chem, 2004)

Columns and labels:
Rattus norvegicus [1] = species on record: Rattus norvegicus; assay: Maximal relaxing effect of compound in isolated rat aortic rings precontracted with 1 uM phenylephrine at 100 uM concentration; assay type: functional, Aorta
How it was run: (§1)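 Thoracic aorta of adult male Wistar rats cut into 2 mm rings, one with intact and one with mechanically removed endothelium. Superfused 1 mL/min with modified Tyrode-type buffer, 37 °C, pH 7.44, carbogen; basal tension 2 g, isometric force. Endothelium checked with 1 µM carbachol against 1 µM phenylephrine. Compounds added 30 min after perfusion, on phenylephrine tone; some rings pretreated with 300 µM L-NAME. Mean ± SEM.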

Homo sapiens [2] = species on record: Homo sapiens; assay: In vitro inhibitory concentration against thrombin-induced platelet aggregation in human platelet-rich plasma in presence of thrombin at 0.30 IU/mL; assay type: functional
How it was run: (§2)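 Healthy drug-free donors' venous blood centrifuged 800 rpm 8 min RT; PRP diluted with PPP to 2 × 10⁸ platelets/mL, one donor per series. PRP stirred (1100 rpm) with compound 0.05-1 mM ≥4 min, then bovine thrombin added at 37 °C; light transmittance recorded 4 min, PPP = 100%, PRP = 0%. Studies finished within 1 h of collection.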

Homo sapiens [3] = species on record: Homo sapiens; assay: In vitro inhibitory concentration against thrombin-induced platelet aggregation in human platelet-rich plasma in presence of thrombin at 0.20 IU/mL; assay type: functional; how it was run: as §2
[4] = Relative potency (REC) is the ratio of concentration of compound to the concentration of SFLLR-NH2 for producing equal relaxing effect on the isolated rat aortic rings; assay type: functional, Aorta
Homo sapiens [5] = species on record: Homo sapiens; assay: In vitro inhibitory concentration against thrombin-induced platelet aggregation in human platelet-rich plasma in presence of thrombin at 0.25 IU/mL; assay type: functional; how it was run: as §2
Rattus norvegicus [6] = species on record: Rattus norvegicus; assay: Reduction of maximal relaxing response in isolated rat aortic rings precontracted with Nomega-nitro-L-arginine (L-NAME) at 0.1-100 uM concentration; Range is 17-18%; assay type: functional, Aorta; how it was run: as §1
Rattus norvegicus [7] = species on record: Rattus norvegicus; assay: Maximal relaxing effect in isolated rat aortic rings with endothelium precontracted with 1 uM phenylephrine at 0.1-100 uM concentration; Range is 1.3-42.7%; assay type: functional, Aorta; how it was run: as §1
Rattus norvegicus [8] = species on record: Rattus norvegicus; assay: Maximal relaxing effect in isolated rat aortic rings without endothelium precontracted with 1 uM phenylephrine at 0.1-100 uM concentration; Range is 2.3-14%; assay type: functional, Aorta; how it was run: as §1
Rattus norvegicus [9] = species on record: Rattus norvegicus; assay: Relaxing effect dependent on nitric oxide in isolated rat aortic rings at 0.1-100 uM compound concentration; Range is 0-25%; assay type: functional, Aorta; how it was run: as §1
Rattus norvegicus [10] = species on record: Rattus norvegicus; assay: Maximal relaxing effect in isolated rat aortic rings with endothelium precontracted with 1 uM phenylephrine at 0.1-100 uM concentration; Range is 1.8-40.7%; assay type: functional, Aorta; how it was run: as §1
Rattus norvegicus [11] = species on record: Rattus norvegicus; assay: Contraction in isolated rat aortic rings without endothelium at 10-100 uM concentration; Range is 2-3%; assay type: functional, Aorta; how it was run: as §1
Rattus norvegicus [12] = species on record: Rattus norvegicus; assay: Maximal relaxing effect of compound in isolated rat aortic rings precontracted phenylephrine at 100 uM concentration; assay type: functional, Aorta; how it was run: as §1
Homo sapiens [13] = species on record: Homo sapiens; assay: Inhibitory concentration against SFLLR-NH2 (2.5 uM) induced platelet aggregation in human platelet-rich plasma; assay type: functional, organism-based
How it was run: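 Human PRP (2 × 10⁸ platelets/mL, healthy donors) stirred with compound, then aggregation triggered by SFLLR-NH₂ 2.5 µM instead of thrombin; optical aggregometry read-out.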

| SMILES | Max efficacy (Rattus norvegicus [1]) [%] | IC50 (Homo sapiens [2]) [µM] | IC50 (Homo sapiens [3]) [µM] | Relative potency [4] | IC50 (Homo sapiens [5]) [µM] | Reduction (Rattus norvegicus [6]) [%] | Max efficacy (Rattus norvegicus [7]) [%] | Max efficacy (Rattus norvegicus [8]) [%] | Relaxation (Rattus norvegicus [9]) [%] | Max efficacy (Rattus norvegicus [10]) [%] | Contraction (Rattus norvegicus [11]) [%] | Max efficacy (Rattus norvegicus [12]) [%] | IC50 (Homo sapiens [13]) [µM] |
| --- | --- | --- | --- | --- | --- | --- | --- | --- | --- | --- | --- | --- | --- |
| N=C(N)NCCCCCC(=O)NCC1CCN(C(=O)Cc2ccccc2)CC1 | 91.4 | > 250 | 140 | 0.06 | > 250 | – | – | – | – | – | – | – | – |
| NC(N)=NCCCCCC(=O)NCC1CCN(C(=O)C(N)Cc2ccccc2)CC1 (stereo not given) | – | 870 | > 1000 | 13.6 | > 1000 | 18 | 42.7 | 14 | 25 | – | – | – | – |
| NC(N)=NCCCCCC(=O)NC1CCN(C(=O)C(N)Cc2ccccc2)C1 (stereo not given) | – | 390 | 420 | 24 | 340 | – | – | – | – | 40.7 | 3 | – | – |
| N=C(N)NCCCCCC(=O)NC1CCN(C(=O)Cc2ccccc2)C1 (stereo not given) | – | 210 | 110 | 17.3 | 120 | – | – | – | – | – | – | 37.5 | – |
| NC(N)=NCCCCCC(=O)N1CCN(C(=O)C(N)Cc2ccccc2)CC1 (stereo not given) | – | 240 | 120 | 38.2 | 90 | – | – | – | – | – | – | – | 370 |
| N=C(N)NCCCCCC(=O)N1CCN(C(=O)Cc2ccccc2)CC1 | 81 | 440 | 460 | 0.19 | 510 | – | – | – | – | – | – | – | 780 |
